Assay results from ChEMBL document CHEMBL5712081, “Signaling function of PRC2 is essential for TCR-driven T cell responses” (J Exp Med, 2018).
Calls of active or inactive are those of the source. The calls are words filed in the database; no cut-off is given here.

How the values were obtained:
CD4+ T cell [1] = assay: Down-regulation of Erk phosphorylation in TCR-triggered human CD4+ T cell by Western blotting analysis; assay type: functional, cell-based
In short: (§1)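 Purified CD4+ T cells in DMSO or inhibitor were coated with 10 μg/ml anti-CD3 and 2.5 μg/ml anti-CD28 on ice for 20 min. They were cross-linked with 20 μg/ml anti-hamster IgG for 2 or 10 min at 37°C, then lysed in 0.5% NP-40 buffer. pErk1/2 (T202/Y204) was read by Western blot and normalized to total Erk. Three independent experiments.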

CD4+ T cell [2] = assay: Down-regulation of Mek1/2 at S217/221 phosphorylation in TCR-triggered human CD4+ T cell at 10 uM by Western blotting analysis; assay type: functional, cell-based
In short: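 CD4+ T cells in DMSO or 10 µM inhibitor were stimulated with anti-CD3 plus anti-CD28 antibodies. pMek1/2 (S217/221) was measured by Western blot and normalized to total Mek1. Three independent experiments.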

[3] = target: T1, Histone-lysine N-methyltransferase EZH1 (Homo sapiens) (UniProt Q92800); assay: Inhibition of EZH1 (unknown origin) at 2 nM
T1 sequence (whole entry): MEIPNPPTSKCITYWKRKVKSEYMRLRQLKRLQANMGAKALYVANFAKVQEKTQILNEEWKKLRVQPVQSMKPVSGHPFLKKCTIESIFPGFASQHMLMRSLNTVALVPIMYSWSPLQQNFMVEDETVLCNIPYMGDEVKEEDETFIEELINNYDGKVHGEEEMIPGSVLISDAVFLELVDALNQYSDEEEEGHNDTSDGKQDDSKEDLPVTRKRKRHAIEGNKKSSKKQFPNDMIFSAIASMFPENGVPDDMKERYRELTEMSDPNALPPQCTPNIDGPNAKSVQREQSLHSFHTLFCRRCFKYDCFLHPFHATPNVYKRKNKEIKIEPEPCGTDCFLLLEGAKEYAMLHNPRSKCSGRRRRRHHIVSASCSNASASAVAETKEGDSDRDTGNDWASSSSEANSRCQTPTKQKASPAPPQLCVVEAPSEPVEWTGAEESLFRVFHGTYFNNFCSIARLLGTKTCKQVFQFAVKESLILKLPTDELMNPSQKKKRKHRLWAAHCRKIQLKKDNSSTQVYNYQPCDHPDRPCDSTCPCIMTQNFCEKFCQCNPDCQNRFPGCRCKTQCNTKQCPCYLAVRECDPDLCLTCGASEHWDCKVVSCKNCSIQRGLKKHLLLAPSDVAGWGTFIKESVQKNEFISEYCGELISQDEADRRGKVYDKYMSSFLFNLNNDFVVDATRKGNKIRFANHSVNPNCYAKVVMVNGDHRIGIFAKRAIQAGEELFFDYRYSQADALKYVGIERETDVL

[4] = target: Histone-lysine N-methyltransferase EZH2 (Homo sapiens) (UniProt Q15910); assay: Inhibition of EZH2 (unknown origin) at 45 nM
Chain of Histone-lysine N-methyltransferase EZH2 (Homo sapiens) (Q15910 whole entry, looked up): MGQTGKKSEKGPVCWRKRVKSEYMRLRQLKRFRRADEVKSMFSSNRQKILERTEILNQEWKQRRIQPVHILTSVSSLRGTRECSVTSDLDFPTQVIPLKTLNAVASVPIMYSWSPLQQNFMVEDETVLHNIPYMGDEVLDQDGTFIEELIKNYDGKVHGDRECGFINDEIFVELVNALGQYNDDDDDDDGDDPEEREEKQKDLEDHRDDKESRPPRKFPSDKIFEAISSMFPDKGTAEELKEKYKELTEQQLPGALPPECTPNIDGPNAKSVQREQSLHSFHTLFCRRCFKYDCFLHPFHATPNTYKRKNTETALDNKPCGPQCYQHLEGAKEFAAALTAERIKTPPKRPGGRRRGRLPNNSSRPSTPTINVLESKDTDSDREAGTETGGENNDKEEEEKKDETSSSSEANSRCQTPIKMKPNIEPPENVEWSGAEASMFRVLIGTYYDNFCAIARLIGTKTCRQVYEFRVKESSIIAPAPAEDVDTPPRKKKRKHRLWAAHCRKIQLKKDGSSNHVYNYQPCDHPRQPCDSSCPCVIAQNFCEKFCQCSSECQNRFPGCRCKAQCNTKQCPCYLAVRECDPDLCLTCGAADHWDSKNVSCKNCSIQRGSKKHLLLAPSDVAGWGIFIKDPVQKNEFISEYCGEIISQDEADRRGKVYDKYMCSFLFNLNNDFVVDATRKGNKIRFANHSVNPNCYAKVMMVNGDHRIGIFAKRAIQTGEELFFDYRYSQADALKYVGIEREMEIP

CD4+ T cell [5] = assay: Effect on Erk phosphorylation in TCR-triggered human CD4+ T cell at 10 uM by Western blotting analysis; assay type: functional, cell-based; in short: as §1
CD4+ T cell [6] = assay: Down-regulation of Erk phosphorylation in human CD4+ T cell upto 50 uM in the presence of PMA by Western blotting analysis; assay type: functional, cell-based
In short: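 Purified CD4+ T cells in DMSO or inhibitor were given prewarmed medium with 5 ng/ml PMA for 10 min at 37°C and lysed in 0.5% NP-40 buffer. pErk1/2 (T202/Y204) was detected by Western blot and normalized to total Erk1/2. Three independent experiments.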

Mus musculus [7] = assay: Antiinflammatory activity in Foxp3-DTR expressing C57BL/6 autoimmune mouse model assessed as decrease in T-cells at 150 mg/kg after 8 days of Dtx treatment for 5 days; assay type: functional, organism-based; conditions: time 5.0 day
In short: (§2)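 Foxp3-DTR mice were depleted of Treg cells by DTx injection. They received 150 mg/kg inhibitor either together with DTx or starting on day 8 after DTx began. Total cells and T cells, B cells, granulocytes and macrophages in secondary lymphoid organs were counted.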

[8] = target: T1, Histone-lysine N-methyltransferase EZH1 (Homo sapiens); assay: Inhibition of Ezh1 in human CD4+ T cell by mass spectrometry analysis; assay type: cell-based
CD4+ T cell [9] = assay: Downregulation of Erk phosphorylation in TCR-triggered human CD4+ T cell at 10 uM by Western blotting analysis; assay type: functional, cell-based; in short: as §1
Mus musculus [10] = assay: Protection against Foxp3-DTR expressing C57BL/6 autoimmune mouse model assessed as prevention of regulatory t cell depletion at 150 mg/kg after 8 days of Dtx treatment for 5 days; assay type: functional, organism-based; conditions: time 5.0 day
In short: (§3)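 Foxp3-DTR mice were given DTx to deplete Treg cells, with 150 mg/kg inhibitor either at the same time or from day 8 onward. Splenic Foxp3+ Treg frequency was measured, spleen and lymph node size was photographed, and total lymphoid cells in lymph nodes were counted per mouse.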

CD4+ T cell [11] = assay: Anti-proliferative activity against TCR induced mouse CD4+ T cell
Mus musculus [12] = assay: Protection activity against Foxp3-DTR expressing C57BL/6 autoimmune mouse model assessed as decrease in number of Ki67+ cells at 150 mg/kg after 8 days of Dtx treatment for 5 days; assay type: functional, organism-based; conditions: time 5.0 day
In short: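 Foxp3-DTR mice were given DTx, and 150 mg/kg inhibitor was started on day 8 after DTx initiation. Ki67+ dividing CD19+ B, CD4+ and CD8+ T cells in lymph nodes were measured per mouse. Two experiments, n = 4–15, unpaired Student's t test.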

Mus musculus [13] = assay: Protection against Foxp3-DTR expressing C57BL/6 autoimmune mouse model assessed as reversal of splenomegaly at 150 mg/kg after 8 days of Dtx treatment for 5 days; assay type: functional, organism-based; conditions: time 5.0 day; in short: as §3
Mus musculus [14] = assay: Antiinflammatory activity in Foxp3-DTR expressing C57BL/6 autoimmune mouse model assessed as decrease in B-cells at 150 mg/kg after 8 days of Dtx treatment for 5 days; assay type: functional, organism-based; conditions: time 5.0 day; in short: as §2
[15] = target: T2, Histone-lysine N-methyltransferase EZH1 (Homo sapiens, UniProt Q92800); assay: Inhibition of human EZH1
T2 sequence (Q92800 whole entry): T1 sequence (whole entry)

CD4+ T cell [16] = assay: Down-regulation of Erk phosphorylation in human CD4+ T cell upto 50 uM by Western blotting analysis; assay type: functional, cell-based; in short: as §1
Mus musculus [17] = assay: Antiinflammatory activity in Foxp3-DTR expressing C57BL/6 autoimmune mouse model assessed as decrease in macrophages at 150 mg/kg after 8 days of Dtx treatment for 5 days; assay type: functional, organism-based; conditions: time 5.0 day; in short: as §2
Mus musculus [18] = assay: Antiinflammatory activity in Foxp3-DTR expressing C57BL/6 autoimmune mouse model assessed as decrease in granulocytes at 150 mg/kg after 8 days of Dtx treatment for 5 days; assay type: functional, organism-based; conditions: time 5.0 day; in short: as §2

inhibition [3] | inhibition [4] | inhibition [8] | IC50 [15] [nM] | SMILES | Activity (CD4+ T cell [1]) | Activity (CD4+ T cell [2]) | Activity (CD4+ T cell [5]) | Activity (CD4+ T cell [6]) | Activity (Mus musculus [7]) | Activity (CD4+ T cell [9]) | Activity (Mus musculus [10]) | Activity (CD4+ T cell [11]) | Activity (Mus musculus [12]) | Activity (Mus musculus [13]) | Activity (Mus musculus [14]) | Activity (CD4+ T cell [16]) | Activity (Mus musculus [17]) | Activity (Mus musculus [18])
– | – | – | – | CCCc1cc(C)n(C)c(=O)c1CN(C)C(=O)c1cc(-c2ccc(N3CCN(C(C)C)CC3)nc2)cc2c1cnn2C(C)C | inactive | – | – | – | – | – | – | – | – | – | – | – | – | –
Active | Active | – | – | CCCc1cc(C)[nH]c(=O)c1CNC(=O)c1cc(-c2ccc(N3CCN(C(C)C)CC3)nc2)cc2c1cnn2C(C)C | Active | Active | Active | – | – | – | – | – | – | – | – | – | – | –
– | – | Active | 633 | Cc1cc(C)c(CNC(=O)c2cc(-c3ccc(N4CCN(C)CC4)nc3)cc3c2c(C)cn3C(C)C)c(=O)[nH]1 | – | – | – | inactive | Active | Active | Active | Active | Active | Active | Active | Active | Active | Active
